Active and inactive are the calls of the source. No cut-off for these calls is given here.
How the values were obtained:
Mus musculus [1] = assay: Antidepressant activity in BALB/cJ mouse assessed as decrease in immobility time at 1 mg/kg, ip after 30 mins by forced swim test; type: functional, organism-based; set-up: dose 1 mg/kg
In short: (§1)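 Male BALB/cJ mice, 8–10 weeks old; compound in injectable water given ip at 10 mL/kg. Sertraline (10 or 20 mg/kg) served as positive control. 30 min post-dose, each mouse placed in a glass cylinder with 12 cm of 23 ± 1 °C water; immobility (floating) timed over a 6 min trial. n = 10/group; ANOVA with post hoc test.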

Mus musculus [2] = assay: Antidepressant activity in BALB/cJ mouse assessed as decrease in immobility time at 3 mg/kg, ip after 30 mins by forced swim test; type: functional, organism-based; set-up: dose 3 mg/kg; in short: as §1
Mus musculus [3] = assay: Ex vivo receptor occupancy at beta2 nAChR in BALB/cJ mouse brain at 3 mg/kg, ip after 30 mins; type: functional; details: route intraperitoneal
In short: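 Male BALB/cJ mice, 8–10 weeks old, dosed IP at 3 mg/kg (water vehicle, 10 mL/kg); vehicle controls received water. Brains collected 30 min after dosing, matching the forced-swim timing. β2* nAChR occupancy measured ex vivo in thalamus.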

Mus musculus [4] = assay: Antidepressant activity in BALB/cJ mouse assessed as decrease in immobility time at 10 mg/kg, po after 30 mins by forced swim test; type: functional, organism-based; set-up: dose 10 mg/kg
In short: (§2)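 Male BALB/cJ mice, 8–10 weeks old, dosed by oral gavage with compound in injectable water (10 mL/kg). Sertraline served as positive control. Forced swim begins 30 min after dosing, in a cylinder with 12 cm of 23 ± 1 °C water; total immobility recorded over 6 min. ANOVA followed by Newman-Keuls post hoc test.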

[5] = target: T1, Neuronal acetylcholine receptor; alpha4/beta2 (Homo sapiens, UniProt P17787+P43681); assay: Agonist activity at human alpha4beta2 nAChR expressed in human SH-EP1 cells assessed as increase of carbamylcholine-induced 86Rb+ ion efflux by liquid scintillation counting relative to carbamylcholine; type: functional, cell-based
T1 sequence (P17787 whole entry): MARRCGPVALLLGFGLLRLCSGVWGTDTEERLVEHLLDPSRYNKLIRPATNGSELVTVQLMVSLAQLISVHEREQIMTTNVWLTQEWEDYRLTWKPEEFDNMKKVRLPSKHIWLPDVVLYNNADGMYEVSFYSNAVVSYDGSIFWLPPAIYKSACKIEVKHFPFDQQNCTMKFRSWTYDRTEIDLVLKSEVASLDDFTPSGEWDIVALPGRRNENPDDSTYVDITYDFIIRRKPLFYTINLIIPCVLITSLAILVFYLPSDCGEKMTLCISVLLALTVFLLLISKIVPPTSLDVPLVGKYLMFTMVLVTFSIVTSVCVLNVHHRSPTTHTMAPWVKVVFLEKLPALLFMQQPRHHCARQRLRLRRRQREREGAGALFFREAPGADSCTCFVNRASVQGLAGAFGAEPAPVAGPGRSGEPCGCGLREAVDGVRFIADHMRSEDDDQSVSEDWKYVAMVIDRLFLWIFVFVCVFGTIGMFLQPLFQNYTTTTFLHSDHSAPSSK
T1 sequence (P43681 whole entry): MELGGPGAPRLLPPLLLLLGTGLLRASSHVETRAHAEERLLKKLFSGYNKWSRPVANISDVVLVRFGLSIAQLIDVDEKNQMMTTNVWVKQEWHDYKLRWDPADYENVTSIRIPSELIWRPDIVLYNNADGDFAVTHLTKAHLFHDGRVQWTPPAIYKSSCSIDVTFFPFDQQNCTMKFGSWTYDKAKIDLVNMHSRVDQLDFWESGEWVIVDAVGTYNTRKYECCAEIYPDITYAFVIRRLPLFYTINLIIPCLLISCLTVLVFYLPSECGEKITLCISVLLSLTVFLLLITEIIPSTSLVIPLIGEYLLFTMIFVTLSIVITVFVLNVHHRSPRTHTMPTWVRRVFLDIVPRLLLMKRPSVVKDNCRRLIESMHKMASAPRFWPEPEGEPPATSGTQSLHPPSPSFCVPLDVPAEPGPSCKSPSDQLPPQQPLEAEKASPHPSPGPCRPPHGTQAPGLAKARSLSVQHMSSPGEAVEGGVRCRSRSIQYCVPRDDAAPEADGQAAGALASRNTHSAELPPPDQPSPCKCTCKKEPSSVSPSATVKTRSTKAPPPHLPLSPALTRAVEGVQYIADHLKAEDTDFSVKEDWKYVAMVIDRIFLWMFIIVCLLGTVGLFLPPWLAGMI

[6] = target: T1, Neuronal acetylcholine receptor; alpha4/beta2; assay: Agonist activity at human alpha4beta2 nAChR expressed in human SH-EP1 cells assessed as increase of carbamylcholine-induced 86Rb+ ion efflux by liquid scintillation counting; type: functional, cell-based
[7] = Binding affinity to sigma2 receptor at 10 uM by radioligand displacement assay
[8] = target: Sigma non-opioid intracellular receptor 1 (Homo sapiens) (UniProt Q99720); assay: Binding affinity to sigma1 receptor at 10 uM by radioligand displacement assay
Sequence of Sigma non-opioid intracellular receptor 1 (Homo sapiens) (Q99720 whole entry): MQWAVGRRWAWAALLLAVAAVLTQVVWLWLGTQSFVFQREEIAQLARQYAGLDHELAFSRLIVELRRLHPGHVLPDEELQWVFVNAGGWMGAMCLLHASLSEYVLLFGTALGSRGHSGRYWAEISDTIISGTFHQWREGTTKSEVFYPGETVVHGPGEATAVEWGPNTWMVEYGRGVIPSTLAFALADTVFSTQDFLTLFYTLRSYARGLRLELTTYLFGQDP

[9] = target: Sodium-dependent serotonin transporter (Homo sapiens) (UniProt P31645); assay: Binding affinity to SERT at 10 uM by radioligand displacement assay
Sequence of Sodium-dependent serotonin transporter (Homo sapiens) (P31645 whole entry, looked up): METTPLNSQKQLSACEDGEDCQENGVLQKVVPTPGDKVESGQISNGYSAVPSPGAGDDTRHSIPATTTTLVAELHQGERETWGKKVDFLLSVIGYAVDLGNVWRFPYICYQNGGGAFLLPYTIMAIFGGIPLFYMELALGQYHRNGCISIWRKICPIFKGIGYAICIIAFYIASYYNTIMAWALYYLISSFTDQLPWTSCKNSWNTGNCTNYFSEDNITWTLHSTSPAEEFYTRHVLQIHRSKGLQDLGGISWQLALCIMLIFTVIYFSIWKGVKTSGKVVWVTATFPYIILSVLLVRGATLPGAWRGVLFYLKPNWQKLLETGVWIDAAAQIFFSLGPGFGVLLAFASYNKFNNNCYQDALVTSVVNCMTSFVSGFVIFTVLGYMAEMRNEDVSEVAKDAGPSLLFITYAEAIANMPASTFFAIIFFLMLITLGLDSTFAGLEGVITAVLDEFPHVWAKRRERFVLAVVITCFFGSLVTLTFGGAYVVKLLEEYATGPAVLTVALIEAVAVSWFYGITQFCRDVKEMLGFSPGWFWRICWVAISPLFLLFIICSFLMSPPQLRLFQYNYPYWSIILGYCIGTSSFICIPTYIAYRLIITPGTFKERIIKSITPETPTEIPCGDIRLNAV

[10] = target: Sodium-dependent noradrenaline transporter (Homo sapiens) (UniProt P23975); assay: Binding affinity to NET at 10 uM by radioligand displacement assay
[11] = target: T2, Kappa-type opioid receptor (Homo sapiens, UniProt P41145); assay: Binding affinity to kappa opioid receptor at 10 uM by radioligand displacement assay
T2 sequence (P41145 whole entry): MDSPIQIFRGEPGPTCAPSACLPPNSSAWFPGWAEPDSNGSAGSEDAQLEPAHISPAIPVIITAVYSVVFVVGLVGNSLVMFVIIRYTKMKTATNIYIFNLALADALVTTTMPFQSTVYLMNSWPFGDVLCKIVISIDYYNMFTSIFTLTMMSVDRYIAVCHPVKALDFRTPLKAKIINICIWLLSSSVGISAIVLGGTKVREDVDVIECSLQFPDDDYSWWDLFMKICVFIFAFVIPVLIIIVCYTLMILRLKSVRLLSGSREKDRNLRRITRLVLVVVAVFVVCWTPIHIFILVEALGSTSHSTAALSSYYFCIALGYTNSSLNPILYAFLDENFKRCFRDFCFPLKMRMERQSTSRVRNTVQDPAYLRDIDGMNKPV

[12] = target: Delta-type opioid receptor (Homo sapiens) (UniProt P41143); assay: Binding affinity to delta opioid receptor at 10 uM by radioligand displacement assay
[13] = target: Muscarinic acetylcholine receptor M4 (Homo sapiens) (UniProt P08173); assay: Binding affinity to muscarinic M4 receptor at 10 uM by radioligand displacement assay
[14] = target: Muscarinic acetylcholine receptor M3 (Homo sapiens) (UniProt P20309); assay: Binding affinity to muscarinic M3 receptor at 10 uM by radioligand displacement assay
[15] = target: Muscarinic acetylcholine receptor M2 (Homo sapiens) (UniProt P08172); assay: Binding affinity to muscarinic M2 receptor at 10 uM by radioligand displacement assay
[16] = target: Muscarinic acetylcholine receptor M1 (Homo sapiens) (UniProt P11229); assay: Binding affinity to muscarinic M1 receptor at 10 uM by radioligand displacement assay
[17] = target: Histamine H4 receptor (Homo sapiens) (UniProt Q9H3N8); assay: Binding affinity to histamine H4 receptor at 10 uM by radioligand displacement assay
[18] = target: Histamine H3 receptor (Homo sapiens) (UniProt Q9Y5N1); assay: Binding affinity to histamine H3 receptor at 10 uM by radioligand displacement assay
[19] = target: Histamine H2 receptor (Homo sapiens) (UniProt P25021); assay: Binding affinity to histamine H2 receptor at 10 uM by radioligand displacement assay
[20] = target: Beta-2 adrenergic receptor (Homo sapiens) (UniProt P07550); assay: Binding affinity to beta2 adrenergic receptor at 10 uM by radioligand displacement assay
[21] = target: Beta-1 adrenergic receptor (Homo sapiens) (UniProt P08588); assay: Binding affinity to beta1 adrenergic receptor at 10 uM by radioligand displacement assay
[22] = target: Alpha-2C adrenergic receptor (Homo sapiens) (UniProt P18825); assay: Binding affinity to Alpha-2C adrenergic receptor at 10 uM by radioligand displacement assay
[23] = target: Alpha-2B adrenergic receptor (Homo sapiens) (UniProt P18089); assay: Binding affinity to alpha2B adrenergic receptor at 10 uM by radioligand displacement assay
[24] = target: Alpha-2A adrenergic receptor (Homo sapiens) (UniProt P08913); assay: Binding affinity to alpha2A adrenergic receptor at 10 uM by radioligand displacement assay
Sequence of Alpha-2A adrenergic receptor (Homo sapiens) (P08913 whole entry): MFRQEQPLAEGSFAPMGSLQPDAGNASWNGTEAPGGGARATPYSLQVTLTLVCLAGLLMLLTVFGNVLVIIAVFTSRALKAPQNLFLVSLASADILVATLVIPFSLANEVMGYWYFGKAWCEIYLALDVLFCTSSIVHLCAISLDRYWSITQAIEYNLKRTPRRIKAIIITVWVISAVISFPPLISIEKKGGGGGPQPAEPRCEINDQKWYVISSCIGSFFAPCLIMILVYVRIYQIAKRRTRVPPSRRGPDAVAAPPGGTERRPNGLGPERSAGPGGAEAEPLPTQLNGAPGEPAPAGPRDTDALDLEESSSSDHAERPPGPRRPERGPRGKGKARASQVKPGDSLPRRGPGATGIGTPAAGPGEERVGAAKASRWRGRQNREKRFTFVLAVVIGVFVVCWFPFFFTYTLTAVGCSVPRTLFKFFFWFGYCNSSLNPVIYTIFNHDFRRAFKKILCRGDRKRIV

[25] = target: Alpha-1D adrenergic receptor (Homo sapiens) (UniProt P25100); assay: Binding affinity to Alpha-1D adrenergic receptor at 10 uM by radioligand displacement assay
[26] = target: Alpha-1B adrenergic receptor (Homo sapiens) (UniProt P35368); assay: Binding affinity to Alpha-1B adrenergic receptor at 10 uM by radioligand displacement assay
[27] = target: Alpha-1A adrenergic receptor (Homo sapiens) (UniProt P35348); assay: Binding affinity to alpha1A adrenergic receptor at 10 uM by radioligand displacement assay
[28] = Binding affinity to rat benzodiazepine receptor at 10 uM by radioligand displacement assay
[29] = target: D(1B) dopamine receptor (Homo sapiens) (UniProt P21918); assay: Binding affinity to dopamine D5 receptor at 10 uM by radioligand displacement assay
[30] = target: D(4) dopamine receptor (Homo sapiens) (UniProt P21917); assay: Binding affinity to dopamine D4 receptor at 10 uM by radioligand displacement assay
[31] = target: D(3) dopamine receptor (Homo sapiens) (UniProt P35462); assay: Binding affinity to dopamine D3 receptor at 10 uM by radioligand displacement assay
Sequence of D(3) dopamine receptor (Homo sapiens) (P35462 whole entry): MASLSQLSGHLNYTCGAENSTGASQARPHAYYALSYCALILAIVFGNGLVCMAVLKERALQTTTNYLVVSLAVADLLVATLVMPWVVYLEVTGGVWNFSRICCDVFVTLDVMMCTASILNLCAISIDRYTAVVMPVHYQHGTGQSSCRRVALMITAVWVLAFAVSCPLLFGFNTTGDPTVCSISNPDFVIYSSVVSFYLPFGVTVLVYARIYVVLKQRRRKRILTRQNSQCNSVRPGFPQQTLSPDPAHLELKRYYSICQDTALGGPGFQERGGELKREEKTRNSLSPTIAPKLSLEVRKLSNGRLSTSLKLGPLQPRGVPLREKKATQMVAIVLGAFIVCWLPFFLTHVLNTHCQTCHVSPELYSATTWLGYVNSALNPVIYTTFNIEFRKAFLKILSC

[32] = target: D(2) dopamine receptor (Homo sapiens) (UniProt P14416); assay: Binding affinity to dopamine D2 receptor at 10 uM by radioligand displacement assay
[33] = target: D(1A) dopamine receptor (Homo sapiens) (UniProt P21728); assay: Binding affinity to dopamine D1 receptor at 10 uM by radioligand displacement assay
[34] = Binding affinity to GABAA receptor at 10 uM by radioligand displacement assay
[35] = target: 5-hydroxytryptamine receptor 7 (Homo sapiens) (UniProt P34969); assay: Binding affinity to 5HT7 receptor at 10 uM by radioligand displacement assay
[36] = target: 5-hydroxytryptamine receptor 6 (Homo sapiens) (UniProt P50406); assay: Binding affinity to 5HT6 receptor at 10 uM by radioligand displacement assay
[37] = Binding affinity to 5HT3 receptor at 10 uM by radioligand displacement assay
[38] = target: 5-hydroxytryptamine receptor 2C (Homo sapiens) (UniProt P28335); assay: Binding affinity to 5HT2C receptor at 10 uM by radioligand displacement assay
[39] = target: 5-hydroxytryptamine receptor 2B (Homo sapiens) (UniProt P41595); assay: Binding affinity to 5HT2B receptor at 10 uM by radioligand displacement assay
[40] = target: 5-hydroxytryptamine receptor 2A (Homo sapiens) (UniProt P28223); assay: Binding affinity to 5HT2A receptor at 10 uM by radioligand displacement assay
[41] = target: 5-hydroxytryptamine receptor 1E (Homo sapiens) (UniProt P28566); assay: Binding affinity to 5HT1E receptor at 10 uM by radioligand displacement assay
[42] = target: 5-hydroxytryptamine receptor 1B (Homo sapiens) (UniProt P28222); assay: Binding affinity to 5HT1B receptor at 10 uM by radioligand displacement assay
[43] = target: 5-hydroxytryptamine receptor 1D (Homo sapiens) (UniProt P28221); assay: Binding affinity to 5HT1D receptor at 10 uM by radioligand displacement assay
[44] = target: 5-hydroxytryptamine receptor 1A (Homo sapiens) (UniProt P08908); assay: Binding affinity to 5HT1A receptor at 10 uM by radioligand displacement assay
Rattus norvegicus = species: Rattus norvegicus; assay: Selectivity ratio of Ki for rat alpha4beta2 nAChR over Ki for rat alpha3beta4 nAChR
[45] = target: T2, Kappa-type opioid receptor; assay: Binding affinity to kappa opioid receptor by radioligand displacement assay
[46] = target: Neuronal acetylcholine receptor; alpha4/beta4 (Rattus norvegicus, UniProt P09483+P12392); assay: Displacement of [3H]epibatidine from rat alpha4beta4 nAChR receptor; type: protein-complex assay
[47] = target: T3, Neuronal acetylcholine receptor; alpha4/beta2 (Rattus norvegicus, UniProt P09483+P12390); assay: Displacement of [3H]epibatidine from rat alpha4beta2 nAChR receptor; type: protein-complex assay
T3 sequence (P09483 whole entry): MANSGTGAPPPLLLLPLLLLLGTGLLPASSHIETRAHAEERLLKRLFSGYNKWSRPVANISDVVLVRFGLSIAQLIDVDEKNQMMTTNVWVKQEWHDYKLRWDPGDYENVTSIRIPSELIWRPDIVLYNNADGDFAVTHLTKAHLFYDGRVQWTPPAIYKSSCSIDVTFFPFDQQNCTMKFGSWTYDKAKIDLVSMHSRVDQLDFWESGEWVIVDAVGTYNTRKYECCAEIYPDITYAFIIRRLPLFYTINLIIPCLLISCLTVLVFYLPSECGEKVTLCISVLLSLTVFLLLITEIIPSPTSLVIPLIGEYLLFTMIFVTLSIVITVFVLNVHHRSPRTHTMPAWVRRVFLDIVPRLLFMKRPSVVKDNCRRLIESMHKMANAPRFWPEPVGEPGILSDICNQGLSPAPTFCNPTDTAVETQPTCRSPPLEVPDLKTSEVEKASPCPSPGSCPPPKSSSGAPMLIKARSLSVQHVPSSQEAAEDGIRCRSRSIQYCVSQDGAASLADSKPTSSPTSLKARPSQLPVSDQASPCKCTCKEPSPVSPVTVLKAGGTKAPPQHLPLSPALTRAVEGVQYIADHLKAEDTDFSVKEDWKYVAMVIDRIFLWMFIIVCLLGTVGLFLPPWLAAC
T3 sequence (P12390 whole entry): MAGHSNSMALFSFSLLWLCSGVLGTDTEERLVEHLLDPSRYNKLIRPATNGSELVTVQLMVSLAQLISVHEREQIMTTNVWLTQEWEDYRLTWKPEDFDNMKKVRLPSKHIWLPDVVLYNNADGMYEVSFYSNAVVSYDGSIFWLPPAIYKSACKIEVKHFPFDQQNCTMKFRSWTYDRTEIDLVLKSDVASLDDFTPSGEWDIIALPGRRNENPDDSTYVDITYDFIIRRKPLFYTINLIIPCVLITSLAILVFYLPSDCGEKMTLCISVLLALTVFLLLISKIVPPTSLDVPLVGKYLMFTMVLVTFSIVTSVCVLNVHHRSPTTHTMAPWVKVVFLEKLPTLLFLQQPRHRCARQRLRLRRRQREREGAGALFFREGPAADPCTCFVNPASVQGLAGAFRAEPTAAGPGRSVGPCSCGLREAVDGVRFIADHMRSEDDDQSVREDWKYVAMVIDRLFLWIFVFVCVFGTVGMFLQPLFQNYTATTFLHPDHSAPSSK

[48] = target: Neuronal acetylcholine receptor; alpha3/beta4 (Rattus norvegicus, UniProt P04757+P12392); assay: Displacement of [3H]epibatidine from rat alpha3beta4 nAChR receptor; type: protein-complex assay
[49] = target: Neuronal acetylcholine receptor; alpha2/beta4 (Rattus norvegicus, UniProt P12389+P12392); assay: Displacement of [3H]epibatidine from rat alpha2beta4 receptor; type: protein-complex assay
[50] = target: Neuronal acetylcholine receptor; alpha3/beta2 (Rattus norvegicus, UniProt P04757+P12390); assay: Displacement of [3H]epibatidine from rat alpha3beta2 receptor; type: protein-complex assay
Sequence of Neuronal acetylcholine receptor; alpha3/beta2 (P04757 whole entry): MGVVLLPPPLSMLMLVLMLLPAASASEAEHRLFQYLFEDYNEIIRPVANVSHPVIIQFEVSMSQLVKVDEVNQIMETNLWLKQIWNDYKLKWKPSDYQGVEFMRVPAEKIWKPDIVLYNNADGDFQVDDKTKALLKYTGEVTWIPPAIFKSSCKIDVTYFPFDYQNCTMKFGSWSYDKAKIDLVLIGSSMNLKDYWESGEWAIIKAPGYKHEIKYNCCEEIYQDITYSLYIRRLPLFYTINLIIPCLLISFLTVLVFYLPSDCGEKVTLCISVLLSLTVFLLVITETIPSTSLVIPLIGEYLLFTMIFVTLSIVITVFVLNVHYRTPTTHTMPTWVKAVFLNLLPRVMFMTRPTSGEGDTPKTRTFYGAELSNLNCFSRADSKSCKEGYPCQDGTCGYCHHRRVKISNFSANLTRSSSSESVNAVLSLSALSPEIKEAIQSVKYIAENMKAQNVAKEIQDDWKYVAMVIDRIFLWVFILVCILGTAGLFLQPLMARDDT
Sequence of Neuronal acetylcholine receptor; alpha3/beta2 (P12390 whole entry): as the sequence (P12390 whole entry) above

[51] = target: Neuronal acetylcholine receptor; alpha2/beta2 (Rattus norvegicus, UniProt P12389+P12390); assay: Displacement of [3H]epibatidine from rat alpha2beta2 receptor; type: protein-complex assay
[52] = target: T1, Neuronal acetylcholine receptor; alpha4/beta2; assay: Antagonist activity at human alpha4beta2 nAChR expressed in SH-EP1 cells assessed as inhibition of carbamylcholine-induced 86Rb+ ion efflux by liquid scintillation counting; type: functional, cell-based
[53] = target: T1, Neuronal acetylcholine receptor; alpha4/beta2; assay: Antagonist activity at human alpha4beta2 nAChR expressed in SH-EP1 cells assessed as inhibition of carbamylcholine-induced 86Rb+ ion efflux by liquid scintillation counting relative to mecamylamine; type: functional, cell-based
[54] = target: Mu-type opioid receptor (Homo sapiens) (UniProt P35372); assay: Binding affinity to MOR at 10 uM by radioligand displacement assay
[55] = target: T3, Neuronal acetylcholine receptor; alpha4/beta2; assay: Displacement of [3H]epibatidine from rat alpha4beta2 receptor expressed in HEK cells; type: cell-based, HEK293
In short: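 Competition binding of [3H]epibatidine to membrane fractions from HEK cells stably transfected with rat α4 and β2 subunits; Ki values for blockade of specific binding.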

Mus musculus [56] = assay: Antidepressant activity in BALB/cJ mouse assessed as decrease in immobility time at 1 mg/kg, po after 30 mins by forced swim test; type: functional, organism-based; set-up: dose 1 mg/kg; in short: as §2
Mus musculus [57] = assay: Antidepressant activity in BALB/cJ mouse assessed as decrease in immobility time at 3 mg/kg, po after 30 mins by forced swim test; type: functional, organism-based; set-up: dose 3 mg/kg; in short: as §2
Liver microsomes = assay: Metabolic stability in human liver microsomes at 1 uM; type: ADME, Microsome
Liver = assay: Metabolic stability in mouse liver microsomes at 1 uM; type: ADME, Microsome
Plasma = assay: Plasma protein binding in CD1 mouse at 10 uM; type: ADME, cell-free
[58] = Inhibition of cytochrome P450; type: ADME
In short: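 Inhibitory potential tested against nine different CYP450 enzymes.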

Cl.OCCc1cc(-c2cncc(OC[C@@H]3CCN3)c2)on1
Activity (Mus musculus [1]): Active
Activity (Mus musculus [2]): Active
Activity (Mus musculus [3]): 60%
Activity (Mus musculus [4]): Active

Cl.OCCCc1cc(-c2cncc(OC[C@@H]3CCN3)c2)on1
Efficacy [5]: 13%
EC50 [6]: 36 nM
inhibition [7]: -4.3%
inhibition [8]: 25.9%
inhibition [9]: -0.6%
inhibition [10]: 14.2%
inhibition [11]: 20%
inhibition [12]: 6.4%
inhibition [13]: 2%
inhibition [14]: -6.8%
inhibition [15]: 11.4%
inhibition [16]: 2%
inhibition [17]: -4.4%
inhibition [18]: 6.2%
inhibition [19]: 42.6%
inhibition [20]: -1%
inhibition [21]: -3.2%
inhibition [22]: 22%
inhibition [23]: 10.8%
inhibition [24]: -0.5%
inhibition [25]: 2.9%
inhibition [26]: -0.4%
inhibition [27]: -9.5%
inhibition [28]: 21.7%
inhibition [29]: -1.8%
inhibition [30]: 19.8%
inhibition [31]: 15.3%
inhibition [32]: 19.8%
inhibition [33]: -3.3%
inhibition [34]: 26.9%
inhibition [35]: 16.2%
inhibition [36]: 22.3%
inhibition [37]: 18.8%
inhibition [38]: 14.6%
inhibition [39]: 17.7%
inhibition [40]: 22.2%
inhibition [41]: 4.1%
inhibition [42]: -9.9%
inhibition [43]: 7.1%
inhibition [44]: 0.3%
Ratio Ki (Rattus norvegicus): 15000
Ki [45]: > 10000 nM
Ki [46]: 182 nM
Ki [47]: 0.67 nM
Ki [48]: > 10000 nM
Ki [49]: 1410 nM
Ki [50]: 16 nM
Ki [51]: 0.9 nM
IC50 [52]: 61 nM
Efficacy [53]: 68%
Activity (Mus musculus [1]): inactive
Activity (Mus musculus [2]): Active
inhibition [54]: 14.2%
Ki [55]: 0.67 nM
Activity (Mus musculus [4]): Active
Activity (Mus musculus [56]): inactive
Activity (Mus musculus [57]): inactive
Stability (Liver microsomes): Stable
Stability (Liver): Stable
PPB (Plasma): 26%
inhibition (INH) [58]: Not Active
